Columns and labels:
[1] = Growth inhibition of human HL-60(TB) cells assessed as cell growth at 10^-5 M incubated for 48 hrs by sulforhodamine B assay; type: functional; settings: HL-60, 48 h, read-out: Activity
Summary of the method: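 Cells plated at 5,000–40,000/well according to doubling time and preincubated 24 h at 37 °C, 5% CO₂, with time-zero plates TCA-fixed. Drugs were kept as DMSO concentrates at 400× the top concentration and diluted in medium with 50 µg/ml gentamicin. Five 10-fold or ½-log dilutions were run for 48 h, followed by SRB staining and A515. Percent growth = (Ti−Tz)/(C−Tz)×100, or (Ti−Tz)/Tz×100 when Ti<Tz.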

[2] = Growth inhibition of human TK10 cells incubated for 48 hrs by sulforhodamine B assay; type: functional; settings: TK-10, 48 h
Summary of the method: (§1)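 Cells were plated at 5,000–40,000 per well according to doubling time and preincubated 24 h at 37 °C in 5% CO2; time-zero plates were then TCA-fixed. Five concentrations (10-fold or ½-log dilutions, DMSO stock) were incubated 48 h. Cells were TCA-fixed, stained with 0.4% SRB and read at 515 nm. GI50 was taken where [(Ti−Tz)/(C−Tz)]×100 = 50.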

[3] = Growth inhibition of human RPMI8226 cells assessed as cell growth at 10^-7 M incubated for 48 hrs by sulforhodamine B assay; type: functional; settings: RPMI-8226, 48 h, read-out: Activity
K562 = test: Growth inhibition of human K562 cells assessed as cell growth at 10^-4 M incubated for 48 hrs by sulforhodamine B assay; type: functional; settings: K562, 48 h, read-out: Activity
NCI/ADR-RES = test: Growth inhibition of human NCI/ADR-RES cells incubated for 48 hrs by sulforhodamine B assay; type: functional; summary of the method: as §1
SR = test: Growth inhibition of human SR cells assessed as cell growth at 10^-4 M incubated for 48 hrs by sulforhodamine B assay; type: functional; settings: read-out: Activity
Albumin = Albumin (Bos taurus, UniProt P02769); test: Binding affinity to bovine serum albumin assessed as binding constant in absorption spectra by Benesie-Hildebrand plot analysis; type: ADME; settings: cattle, isolated protein
Albumin, sequence (P02769 whole entry): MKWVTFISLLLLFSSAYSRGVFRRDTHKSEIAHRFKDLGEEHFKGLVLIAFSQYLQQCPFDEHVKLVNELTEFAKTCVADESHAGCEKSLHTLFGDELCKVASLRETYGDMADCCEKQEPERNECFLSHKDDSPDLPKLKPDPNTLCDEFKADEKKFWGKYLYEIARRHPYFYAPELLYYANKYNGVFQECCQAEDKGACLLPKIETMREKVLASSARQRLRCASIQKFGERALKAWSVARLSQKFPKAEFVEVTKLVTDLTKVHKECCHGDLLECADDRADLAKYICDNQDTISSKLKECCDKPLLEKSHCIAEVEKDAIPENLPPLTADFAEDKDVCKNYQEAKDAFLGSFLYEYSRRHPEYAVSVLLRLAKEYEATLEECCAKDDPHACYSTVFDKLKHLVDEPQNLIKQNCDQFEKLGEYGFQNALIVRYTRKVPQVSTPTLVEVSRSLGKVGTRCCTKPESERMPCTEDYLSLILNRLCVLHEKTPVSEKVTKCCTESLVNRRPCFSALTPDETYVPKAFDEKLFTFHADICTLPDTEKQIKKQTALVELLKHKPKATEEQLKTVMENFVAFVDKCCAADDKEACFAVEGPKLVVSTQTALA
Summary of the method: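 BSA, 10 µM, in 0.1 M phosphate buffer pH 7.4, titrated with compound (0–20 µM per the figure; diluted from 10⁻³ mol L⁻¹ DMSO stocks). Run at 300 K in a 1 cm quartz cell. UV spectra taken 200–800 nm after 5 min equilibration; fluorescence excited at 280 nm, emission 351 nm, slit 10 nm. K is the intercept/slope ratio of a linear fit of 1/(A₀−A) or 1/(F₀−F) vs 1/[compound].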

ACHN = test: Growth inhibition of human ACHN cells incubated for 48 hrs by sulforhodamine B assay; type: functional
Summary of the method: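 Five-dose assay: five concentrations from 10-fold or ½-log serial dilutions. Cells are plated at 5,000–40,000 per well according to doubling time, grown 24 h, then exposed 48 h at 37 °C, 5% CO₂. Fixed with cold 50% TCA (final addition) for 60 min at 4 °C and stained with 0.4% SRB in 1% acetic acid. Bound dye is solubilized in 10 mM Tris base and read at 515 nm. GI₅₀ is where [(Ti−Tz)/(C−Tz)]×100 = 50, with a time-zero plate as Tz.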

[4] = Growth inhibition of human breast cancer cells incubated for 48 hrs by sulforhodamine B assay; type: functional; settings: Cancer cell lines; for CC50: read-out: LC50 (the source's name)
MDA-MB-435 [5] = test: Growth inhibition of human MDA-MB-435 cells assessed as cell growth at 10^-5 M incubated for 48 hrs by sulforhodamine B assay; type: functional; settings: MDA-MB-435, 48 h, read-out: Activity
[6] = Growth inhibition of human COLO205 cells assessed as cell growth at 10^-8 M incubated for 48 hrs by sulforhodamine B assay; type: functional; settings: COLO 205, 48 h, read-out: Activity
Summary of the method: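 Cells seeded at 5,000–40,000/well according to doubling time and preincubated 24 h at 37 °C, 5% CO2. Time-zero plates were TCA-fixed. DMSO concentrate was diluted in medium with 50 µg/ml gentamicin to give five concentrations (10-fold or ½ log steps), then exposed 48 h. Cells were TCA-fixed, stained with 0.4% SRB and read at 515 nm. Percent growth was taken against time-zero and control; GI50, TGI and LC50 derived.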

[7] = Growth inhibition of human UACC62 cells assessed as cell growth at 10^-6 M incubated for 48 hrs by sulforhodamine B assay; type: functional; settings: UACC-62, 48 h, read-out: Activity
NCI-H226 = test: Growth inhibition of human NCI-H226 cells assessed as cell growth at 10^-5 M incubated for 48 hrs by sulforhodamine B assay; type: functional; settings: NCI-H226, 48 h, read-out: Activity
[8] = Growth inhibition of human OVCAR4 cells incubated for 48 hrs by sulforhodamine B assay; type: functional; settings: OVCAR-4, 48 h; summary of the method: as §1
NCI-H522 = test: Growth inhibition of human NCI-H522 cells incubated for 48 hrs by sulforhodamine B assay; type: functional; settings: NCI-H522, 48 h; summary of the method: as §1
[9] = Growth inhibition of human SNB19 cells assessed as cell growth at 10 uM incubated for 48 hrs by sulforhodamine B assay; type: functional; settings: SNB-19, 48 h, read-out: Activity
[10] = Growth inhibition of human RPMI8226 cells assessed as cell growth at 10^-6 M incubated for 48 hrs by sulforhodamine B assay; type: functional; settings: RPMI-8226, 48 h, read-out: Activity
MDA-MB-435 [11] = test: Growth inhibition of human MDA-MB-435 cells assessed as cell growth at 10^-8 M incubated for 48 hrs by sulforhodamine B assay; type: functional; settings: MDA-MB-435, 48 h, read-out: Activity
Malme-3M = test: Growth inhibition of human MALME-3M cells assessed as cell growth at 10^-8 M incubated for 48 hrs by sulforhodamine B assay; type: functional; settings: read-out: Activity
[12] = Growth inhibition of human OVCAR5 cells assessed as cell growth at 10^-6 M incubated for 48 hrs by sulforhodamine B assay; type: functional; settings: OVCAR-5, 48 h, read-out: Activity
MCF7 = test: Growth inhibition of human MCF7 cells assessed as cell growth at 10^-8 M incubated for 48 hrs by sulforhodamine B assay; type: functional; settings: MCF7, 48 h, read-out: Activity
[13] = read-out: LC50 (the source's name)
[14] = read-out: pLC50 (the source's name) (converted)

c1ccc2[nH]c(-c3ccc(Nc4nc(N5CCCCC5)nc(N5CCOCC5)n4)cc3)nc2c1
growth at 10 µM [1]: -31% | GI50 ([2]; read-out: GI50): 3.21 µM | CC50 [2, 13]: > 100 µM | TGI ([2]; read-out: TGI): 9.26 µM | GI50 ([2]; read-out: pGI50 (converted)): 3.24 µM | CC50 [2, 14]: > 100 µM | TGI ([2]; read-out: pTGI (converted)): 9.33 µM | growth at 0.1 µM [3]: 95% | growth at 100 µM (K562): 1% | GI50 (NCI/ADR-RES; read-out: GI50): 4.69 µM | CC50 (NCI/ADR-RES; [13]): > 100 µM | TGI (NCI/ADR-RES; read-out: TGI): 55.2 µM | GI50 (NCI/ADR-RES; read-out: pGI50 (converted)): 4.68 µM | CC50 (NCI/ADR-RES; [14]): > 100 µM | TGI (NCI/ADR-RES; read-out: pTGI (converted)): 55 µM | growth at 100 µM (SR): -11% | K (Albumin): 9.7 ×10⁴ /M | GI50 (ACHN; read-out: GI50): 3.14 µM | CC50 (ACHN; [13]): > 100 µM | TGI (ACHN; read-out: TGI): > 100 µM | GI50 (ACHN; read-out: pGI50 (converted)): 3.16 µM | CC50 (ACHN; [14]): > 100 µM | TGI (ACHN; read-out: pTGI (converted)): > 100 µM | GI50 [4]: 2.36 µM | TGI [4]: 6.72 µM | CC50 [4]: 92.7 µM | growth at 10 µM (MDA-MB-435 [5]): -48% | growth at 0.01 µM [6]: 99% | growth at 1 µM [7]: 92% | growth at 10 µM (NCI-H226): 12% | GI50 ([8]; read-out: GI50): 3.98 µM | CC50 [8, 13]: > 100 µM | TGI ([8]; read-out: TGI): 25.4 µM | GI50 ([8]; read-out: pGI50 (converted)): 3.98 µM | CC50 [8, 14]: > 100 µM | TGI ([8]; read-out: pTGI (converted)): 25.1 µM | GI50 (NCI-H522; read-out: GI50): 2.36 µM | CC50 (NCI-H522; [13]): > 100 µM | TGI (NCI-H522; read-out: TGI): 6.22 µM | GI50 (NCI-H522; read-out: pGI50 (converted)): 2.34 µM | CC50 (NCI-H522; [14]): > 100 µM | TGI (NCI-H522; read-out: pTGI (converted)): 6.17 µM | growth at 10 µM [9]: 10.4% | growth at 1 µM [10]: 87% | growth at 0.01 µM (MDA-MB-435 [11]): 96% | growth at 0.01 µM (Malme-3M): 86% | growth at 1 µM [12]: 103% | growth at 0.01 µM (MCF7): 95%

Clc1ccc(-c2nc(Nc3ccc(-c4nc5ccccc5[nH]4)cc3)nc(N3CCOCC3)n2)cc1
growth at 10 µM [1]: -71% | GI50 ([2]; read-out: GI50): 1.96 µM | CC50 [2, 13]: 5.97 µM | TGI ([2]; read-out: TGI): 3.42 µM | GI50 ([2]; read-out: pGI50 (converted)): 1.95 µM | CC50 [2, 14]: 6.03 µM | TGI ([2]; read-out: pTGI (converted)): 3.39 µM | growth at 0.1 µM [3]: 99% | growth at 100 µM (K562): -29% | GI50 (NCI/ADR-RES; read-out: GI50): 0.631 µM | TGI (NCI/ADR-RES; read-out: TGI): 2.19 µM | GI50 (NCI/ADR-RES; read-out: pGI50 (converted)): 0.631 µM | TGI (NCI/ADR-RES; read-out: pTGI (converted)): 2.19 µM | growth at 100 µM (SR): 5% | K (Albumin): 1 ×10⁵ /M | GI50 (ACHN; read-out: GI50): 1.05 µM | TGI (ACHN; read-out: TGI): 2.38 µM | GI50 (ACHN; read-out: pGI50 (converted)): 1.05 µM | TGI (ACHN; read-out: pTGI (converted)): 2.4 µM | GI50 [4]: 0.62 µM | TGI [4]: 1.86 µM | CC50 [4]: > 100 µM | growth at 10 µM (MDA-MB-435 [5]): -98% | growth at 0.01 µM [6]: 95% | growth at 1 µM [7]: -53% | growth at 10 µM (NCI-H226): -55% | GI50 ([8]; read-out: GI50): 1.04 µM | CC50 [8, 13]: 5.53 µM | TGI ([8]; read-out: TGI): 2.4 µM | GI50 ([8]; read-out: pGI50 (converted)): 1.05 µM | CC50 [8, 14]: 5.5 µM | TGI ([8]; read-out: pTGI (converted)): 2.4 µM | GI50 (NCI-H522; read-out: GI50): 1.5 µM | TGI (NCI-H522; read-out: TGI): 3.19 µM | GI50 (NCI-H522; read-out: pGI50 (converted)): 1.51 µM | TGI (NCI-H522; read-out: pTGI (converted)): 3.16 µM | growth at 10 µM [9]: -81.2% | growth at 1 µM [10]: -20% | growth at 0.01 µM (MDA-MB-435 [11]): 100% | growth at 0.01 µM (Malme-3M): 96% | growth at 1 µM [12]: 32% | growth at 0.01 µM (MCF7): 92%

From ChEMBL document CHEMBL3808334, “Synthesis and in vitro evaluation of novel triazine analogues as anticancer agents and their interaction studies with bovine serum albumin” (Eur J Med Chem, 2016)
